{"data": "Measured values gathered from unrelated publications", "target": "Mitogen-activated protein kinase kinase kinase 13 (MAP3K13, Homo sapiens, UniProt O43283)", "One construct used (O43283 1-966)": "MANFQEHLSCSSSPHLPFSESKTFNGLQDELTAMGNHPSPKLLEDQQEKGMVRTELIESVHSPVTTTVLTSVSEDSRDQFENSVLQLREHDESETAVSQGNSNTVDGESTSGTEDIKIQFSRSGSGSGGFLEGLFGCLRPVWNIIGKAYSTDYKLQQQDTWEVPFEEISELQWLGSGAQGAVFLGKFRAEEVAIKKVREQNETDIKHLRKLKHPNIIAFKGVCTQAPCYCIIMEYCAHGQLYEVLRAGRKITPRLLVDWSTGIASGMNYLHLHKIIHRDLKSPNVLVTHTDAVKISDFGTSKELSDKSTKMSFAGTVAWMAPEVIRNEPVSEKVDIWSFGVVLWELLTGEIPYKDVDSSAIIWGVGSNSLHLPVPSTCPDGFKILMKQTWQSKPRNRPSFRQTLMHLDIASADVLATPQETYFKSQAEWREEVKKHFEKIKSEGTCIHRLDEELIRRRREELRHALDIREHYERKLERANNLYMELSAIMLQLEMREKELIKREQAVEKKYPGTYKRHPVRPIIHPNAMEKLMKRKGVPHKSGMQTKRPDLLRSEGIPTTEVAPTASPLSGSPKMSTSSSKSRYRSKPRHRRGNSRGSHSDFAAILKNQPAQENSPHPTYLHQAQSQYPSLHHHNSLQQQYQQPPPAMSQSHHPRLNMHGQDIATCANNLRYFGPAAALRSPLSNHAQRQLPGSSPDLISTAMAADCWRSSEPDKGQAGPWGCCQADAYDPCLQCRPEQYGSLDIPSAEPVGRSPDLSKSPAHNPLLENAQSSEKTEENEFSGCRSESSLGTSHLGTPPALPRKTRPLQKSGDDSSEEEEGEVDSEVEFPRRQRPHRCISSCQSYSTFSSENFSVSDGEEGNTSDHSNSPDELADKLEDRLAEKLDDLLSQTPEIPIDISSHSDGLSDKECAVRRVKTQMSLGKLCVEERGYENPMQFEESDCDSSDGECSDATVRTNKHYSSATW", "note": "Protocols differ between the studies behind these lines."}
{"Structure (SMILES)": "CN(C)c1nccc(-c2cnc3ncccn23)n1", "read-out": "binding", "concentration": "1 µM", "remaining binding [%]": 76}
{"Structure (SMILES)": "O=C(NC[C@@H]1[C@H]2CN(C(=O)OCc3cc(C(F)(F)F)cc(C(F)(F)F)c3)C[C@@H]12)c1ccc2[nH]nnc2c1", "read-out": "cell-free assay", "method": "competition with immobilised ligand", "concentration": "1 µM", "remaining binding [%]": 86}
{"Structure (SMILES)": "CC1CCCN1c1nccc(-c2cnn3ncccc23)n1 (centres unmarked)", "read-out": "binding", "concentration": "1 µM", "remaining binding [%]": 100}
{"Structure (SMILES)": "C[C@H](NC(=O)c1cnc2n1[C@](C)(Cc1ccc(C#N)cc1)C(=O)N2c1cc(Cl)c(F)c(Cl)c1)C(=O)NC1(c2ccccn2)CC1", "read-out": "cell-free assay", "method": "competition with immobilised ligand", "concentration": "1 µM", "remaining binding [%]": 100}
{"Structure (SMILES)": "COc1cnc(Nc2cccc(S(N)(=O)=O)c2)nc1N1CCN(c2ccccc2)CC1", "read-out": "binding", "method": "competition with immobilised ligand", "concentration": "1 µM", "remaining binding [%]": 96}
{"Structure (SMILES)": "N[C@@H]1CCN(c2nccc(-c3cnn4ncccc34)n2)C1", "read-out": "binding", "concentration": "1 µM", "remaining binding [%]": 100}
{"Structure (SMILES)": "O=C(NCC1CCOCC1)c1n[nH]cc1NC(=O)c1c(F)cccc1F", "read-out": "binding", "method": "competition with immobilised ligand", "concentration": "1 µM", "remaining binding [%]": 84}
{"Structure (SMILES)": "CN(C)c1nccc(-c2cnn3ncccc23)n1", "read-out": "binding", "concentration": "1 µM", "remaining binding [%]": 85}
{"Structure (SMILES)": "CCN1CCN(Cc2ccc(C(=O)Nc3ccc(C)c(Oc4ccc5c(c4)CC(=O)N5)c3)cc2C(F)(F)F)CC1", "read-out": "binding", "method": "competition with immobilised ligand", "concentration": "1 µM", "remaining binding [%]": 100}
{"Structure (SMILES)": "COc1ncc2cc3ccccc3nc2c1C#N", "read-out": "cell-free assay", "method": "competition with immobilised ligand", "concentration": "5 µM", "remaining binding [%]": 92}
{"Structure (SMILES)": "Cc1cnc(Nc2ccc(C(=O)N3CCC(N4CCCC4)CC3)cc2)nc1-c1cc2ccccc2s1", "read-out": "binding", "method": "competition with immobilised ligand", "concentration": "1 µM", "remaining binding [%]": 25}
{"Structure (SMILES)": "CN(CCCC(F)(F)F)c1nccc(-c2cnn3ncccc23)n1", "read-out": "binding", "concentration": "1 µM", "remaining binding [%]": 100}
{"Structure (SMILES)": "CO[C@@H](C)c1c(Nc2ccc([C@H](N(C)C(=O)C3CCS(=O)(=O)CC3)C(F)(F)F)cc2)cnc2cc(Cl)nn12", "read-out": "cell-free assay", "method": "competition with immobilised ligand", "concentration": "1 µM", "remaining binding [%]": 78}
{"Structure (SMILES)": "O=C(NCCCN1CCOCC1)c1ccc(Nc2nccc(-c3cc4ccccc4s3)n2)cc1", "read-out": "binding", "method": "competition with immobilised ligand", "concentration": "1 µM", "remaining binding [%]": 79}
{"Structure (SMILES)": "CN1CCN(c2cnc3c(C4CCN(C(=O)c5ccc(OC(F)(F)F)cc5N)CC4)ncnc3c2)CC1", "read-out": "cell-free assay", "method": "competition with immobilised ligand", "concentration": "1 µM", "remaining binding [%]": 100}
{"Structure (SMILES)": "C[C@H]1CCN(c2nccc(-c3cnn4ncccc34)n2)C1", "read-out": "binding", "concentration": "1 µM", "remaining binding [%]": 62}
{"Structure (SMILES)": "CC(=O)N1CCC(c2ccc(C(=O)NC(=N)N)cc2C(F)(F)F)CC1", "read-out": "cell-free assay", "method": "competition with immobilised ligand", "concentration": "1 µM", "remaining binding [%]": 100}
{"Structure (SMILES)": "O=C(c1ccc(Nc2ncc(Cl)c(-c3ccc(Cl)s3)n2)cc1)N1CCC(N2CCCC2)CC1", "read-out": "binding", "method": "competition with immobilised ligand", "concentration": "1 µM", "remaining binding [%]": 48}
{"Structure (SMILES)": "O=C(NCCCC1CCCCC1)c1ccc(CNC(=O)c2cnn(-c3ccccc3)c2C(F)(F)F)cc1", "read-out": "cell-free assay", "method": "competition with immobilised ligand", "concentration": "0.1 µM", "remaining binding [%]": 100}
{"Structure (SMILES)": "CNC(=O)[C@@H]1CC[C@@H](n2c(-c3ccc4cnccc4c3)nc3ccc(C(=O)NCc4cccc(C(N)=O)c4)cc32)C1", "read-out": "binding", "method": "competition with immobilised ligand", "concentration": "1 µM", "remaining binding [%]": 100}
